Experimental data of several laboratories.

The Cmax of `CC(C)=CCC[C@](C)(O[C@@H]1O[C@H](CO)[C@@H](O)[C@H](O)[C@H]1O)[C@H]1CC[C@]2(C)[C@@H]1[C@H](O)C[C@@H]1[C@@]3(C)CC[C@H](O)C(C)(C)[C@@H]3CC[C@]12C` is reported as 107 ng/mL (mouse, plasma; oral, 10 mg/kg).
`CCOC(=O)c1c(NC(=O)CNC(C)C)sc2c1CCCCC2` gave a Cmax of 15800 ng/g (male mouse, brain; intraperitoneal, 100 mg/kg, single dose).
`Cc1[nH]c(C)c(S(=O)(=O)Nc2ccc(S(F)(F)(F)(F)F)cc2)c1C(=O)N1CCC(F)(F)C1` gave a Cmax of 31 µM (mouse, plasma; intraperitoneal, 40 mg/kg).
The Cmax of `CC(C)[C@]12O[C@H]1[C@@H]1O[C@]13[C@]1(O[C@H]1C[C@H]1C4=C(CC[C@@]13C)C(=O)OC4)[C@@H]2O` is reported as 1290 ng/mL (SCID mouse, plasma; intravenous, 0.6 mg/kg).
The Cmax of `C[C@@H](O)[C@@H]1NC(=O)CNC(=O)[C@H](Cc2c[nH]cn2)NC(=O)[C@H](Cc2c[nH]c3ccccc23)NC(=O)[C@H](CC(N)=O)NC(=O)CNC(=O)C[C@@H](C(=O)N[C@@H](Cc2c[nH]c3ccccc23)C(=O)N[C@@H](Cc2ccccc2)C(=O)N[C@@H](Cc2ccccc2)C(=O)N[C@@H](CC(N)=O)C(=O)N[C@@H](Cc2ccc(O)cc2)C(=O)N[C@@H](Cc2ccc(O)cc2)C(=O)N[C@@H](Cc2c[nH]c3ccccc23)C(=O)O)NC(=O)[C@@H]2CCCN2C(=O)[C@H](CO)NC1=O` is reported as 11400 ng/mL (mouse, plasma; intravenous, 3 mg/kg).
`N=C(N)NCCC[C@H](NC(=O)[C@H](Cc1ccccc1)NC(=O)[C@H](CCC(N)=O)NC(=O)OCc1ccccc1)C(=O)c1nccs1` gave a Cmax of 3460 ng/mL (female C57BL/6 mouse, plasma; intravenous, 5 mg/kg).
With `COc1cc(C(=O)c2nc(-c3cccc4[nH]ccc34)c[nH]2)cc(OC)c1OC` the Cmax was 1870 ng/mL (male CD-1 mouse, plasma; intraperitoneal, 15 mg/kg).
The Cmax of `O=C1CCC(N2Cc3c(ccc4c3OCC43CCN(Cc4ccccc4)CC3)C2=O)C(=O)N1` (centres unmarked) is reported as 299 ng/mL (male CD-1 mouse, plasma; intravenous, 1 mg/kg).
